Test results from ChEMBL document CHEMBL4842338, “System-oriented optimization of multi-target 2,6-diaminopurine derivatives: Easily accessible broad-spectrum antivirals active against flaviviruses, influenza virus and SARS-CoV-2” (Eur J Med Chem, 2021).
The source made the active and inactive calls. The rule behind the calls is not given here.

What was measured:
A549 = test: Cytotoxicity against human A549 cells assessed as reduction in cell viability measured after 24 hrs by MTT assay; assay type: cell-based; details: a549, 24 h
[1] = Inhibition of full length ZIKV NS5-MTase domain using 7MeGpppAC4 as a substrate incubated for 30 mins by filter binding assay; set-up: species or system Zika virus
dengue virus type 2 = test: Antiviral activity against Dengue virus serotype 2 New Guinea C infected in pre-seeded Huh-7 cells assessed as inhibition of viral replication incubated for 72 hrs by immunodetection based secondary yield reduction assay; assay type: functional, organism-based; details: Dengue virus, New Guinea C, Huh-7, 72 h; read-out: IC50
[2] = (§1) Cytotoxicity against human Huh-7 cells assessed as reduction in cell viability by Celltiter-Glo luminescent cell viability assay; assay type: cell-based; details: Huh-7 cells
Outline: (§2)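 Compound-exposed cells assessed by CellTiter-Glo luminescence versus DMSO control; CC50 from dose-response.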

[3] = target: PIK3CA (Phosphatidylinositol 4,5-bisphosphate 3-kinase catalytic subunit alpha isoform) (Homo sapiens, UniProt P42336); test: Inhibition of human full length PIK3CA assessed as residual activity at 5 uM using PI:PS (1:3) as a substrate incubated for 10 mins by scintillation counting analysis relative to control; details: full length PIK3CA enzyme, probe PI:PS (1:3), read-out: Activity
Sequence of PIK3CA (Phosphatidylinositol 4,5-bisphosphate 3-kinase catalytic subunit alpha isoform) (P42336 whole entry, canonical isoform): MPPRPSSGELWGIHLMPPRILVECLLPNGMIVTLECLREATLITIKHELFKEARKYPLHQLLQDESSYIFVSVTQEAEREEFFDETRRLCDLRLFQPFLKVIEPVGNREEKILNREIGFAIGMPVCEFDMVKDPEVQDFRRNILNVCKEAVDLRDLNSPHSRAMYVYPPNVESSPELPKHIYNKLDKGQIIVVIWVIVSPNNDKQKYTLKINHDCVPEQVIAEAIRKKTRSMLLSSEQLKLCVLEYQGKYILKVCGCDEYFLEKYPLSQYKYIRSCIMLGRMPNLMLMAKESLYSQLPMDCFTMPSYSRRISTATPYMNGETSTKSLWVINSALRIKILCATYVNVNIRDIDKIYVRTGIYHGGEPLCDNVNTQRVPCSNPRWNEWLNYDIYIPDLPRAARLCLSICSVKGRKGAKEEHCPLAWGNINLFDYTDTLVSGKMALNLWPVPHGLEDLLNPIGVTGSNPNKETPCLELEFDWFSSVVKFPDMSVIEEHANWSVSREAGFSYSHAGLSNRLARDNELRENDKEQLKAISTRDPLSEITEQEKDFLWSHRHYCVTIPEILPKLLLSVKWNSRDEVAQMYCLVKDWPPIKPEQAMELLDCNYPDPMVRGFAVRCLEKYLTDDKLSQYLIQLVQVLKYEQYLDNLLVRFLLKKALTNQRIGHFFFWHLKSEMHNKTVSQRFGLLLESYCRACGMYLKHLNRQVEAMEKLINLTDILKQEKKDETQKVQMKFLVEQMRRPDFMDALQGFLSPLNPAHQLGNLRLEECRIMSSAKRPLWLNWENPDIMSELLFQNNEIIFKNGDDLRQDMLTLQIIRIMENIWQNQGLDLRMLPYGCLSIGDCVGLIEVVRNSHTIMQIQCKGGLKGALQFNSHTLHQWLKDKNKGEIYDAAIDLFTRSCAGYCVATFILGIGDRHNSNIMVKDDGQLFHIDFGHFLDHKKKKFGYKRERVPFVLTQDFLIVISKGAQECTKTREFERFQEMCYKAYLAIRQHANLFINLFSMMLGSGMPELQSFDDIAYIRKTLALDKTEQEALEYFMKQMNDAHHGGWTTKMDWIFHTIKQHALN
Outline: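 Radiometric kinase reaction with 10–50 ng enzyme and compound fixed at 5 μM, 10 μL at 30 °C for 10 min. Reactions spotted on filter and counted by scintillation. Residual activity is the mean ± SD of two independent experiments.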

[4] = Inhibition of full length Dengue virus 2 NS5 RNA dependent RNA polymerase incubated for 10 mins by picogreen staining based fluorescent analysis (Rvb= 0.32+/-0.05 uM); set-up: species or system dengue virus type 2
[5] = Selectivity index, ratio of CC50 for human A549 cells to IC50 for Influenza A Puerto Rico/8/34/H1N1 infected in human A549 cells; assay type: toxicity, cell-based; details: read-out: Selectivity Index
Outline: (§3)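 MDCK or A549 cells (2.5 × 10⁵/well) infected with A/Puerto Rico/8/34 H1N1 for 1 h at 37 °C, then washed. Compound (0.5–20 μM) added in 2% FBS medium for 24 h, with DMSO final ≤0.2%. Virus in supernatants read by hemagglutination. CC₅₀ by MTT (2 × 10⁴ cells/well, same concentrations, 24 h, absorbance 570 nm). SI = CC₅₀/IC₅₀.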

[6] = Inhibition of DENV NS5-MTase domain using GpppA2'OMe-RNA74 as a substrate incubated for 30 mins by filter binding assay; set-up: species or system dengue virus type 2
Outline: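 MTase (1 μM) incubated with increasing inhibitor in 40 mM Tris-HCl pH 7.5, 5 mM DTT, 10 μM AdoMet ([3H]-labelled), 0.5 μM GpppA2′OMe-RNA74 substrate, 30 °C for 30 min; stopped in ice-cold 100 μM AdoHcy; DEAE filter binding, scintillation counting.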

[7] = Selectivity index, ratio of CC50 for human Huh-7 cells to IC50 for Zika virus H/PF/2013 infected in pre-seeded Huh-7 cells assessed as inhibition of viral replication incubated for 72 hrs by immunodetection based secondary yield reduction assay; assay type: toxicity, cell-based; details: read-out: Selectivity Index
[8] = Inhibition of full length ZIKA virus NS5 RNA dependent RNA polymerase incubated for 10 mins by picogreen staining based fluorescent analysis (Rvb= 1+/-0.2 uM)
[9] = Selectivity index, ratio of CC50 for human Huh-7 cells to IC50 for Dengue virus serotype 2 New Guinea C infected in pre-seeded Huh-7 cells assessed as inhibition of viral replication incubated for 72 hrs by immunodetection based secondary yield reduction assay; assay type: toxicity, cell-based; details: read-out: Selectivity Index
[10] = Inhibition of Dengue virus 2 […] RNA dependent RNA polymerase incubated for 10 mins by picogreen staining based fluorescent analysis (Rvb= 0.27+/-0.03 uM); set-up: species or system dengue virus type 2
Zika virus = test: Antiviral activity against Zika virus H/PF/2013 infected in pre-seeded Huh-7 cells assessed as inhibition of viral replication incubated for 72 hrs by immunodetection based secondary yield reduction assay; assay type: functional, organism-based; details: H/PF/2013, Huh-7, 72 h
Influenza A virus [11] = test: Antiviral activity against Influenza A Puerto Rico/8/34/H1N1 infected in MDCK cells assessed as inhibition of viral replication measured in supernatants of infected cells after 24 hrs by hemagglutination assay; assay type: functional, organism-based; details: A/Puerto Rico/8/1934(H1N1)
[12] = target: Fyn (Tyrosine-protein kinase Fyn) (Homo sapiens, UniProt P06241); test: Inhibition of human recombinant N terminal His6 tagged full length Fyn assessed as residual activity at 5 uM using […] as a substrate in the presence of NP-40 incubated for 10 mins by scintillation counting analysis relative to control; details: probe […], read-out: Activity
Sequence of Fyn (Tyrosine-protein kinase Fyn) (P06241 whole entry): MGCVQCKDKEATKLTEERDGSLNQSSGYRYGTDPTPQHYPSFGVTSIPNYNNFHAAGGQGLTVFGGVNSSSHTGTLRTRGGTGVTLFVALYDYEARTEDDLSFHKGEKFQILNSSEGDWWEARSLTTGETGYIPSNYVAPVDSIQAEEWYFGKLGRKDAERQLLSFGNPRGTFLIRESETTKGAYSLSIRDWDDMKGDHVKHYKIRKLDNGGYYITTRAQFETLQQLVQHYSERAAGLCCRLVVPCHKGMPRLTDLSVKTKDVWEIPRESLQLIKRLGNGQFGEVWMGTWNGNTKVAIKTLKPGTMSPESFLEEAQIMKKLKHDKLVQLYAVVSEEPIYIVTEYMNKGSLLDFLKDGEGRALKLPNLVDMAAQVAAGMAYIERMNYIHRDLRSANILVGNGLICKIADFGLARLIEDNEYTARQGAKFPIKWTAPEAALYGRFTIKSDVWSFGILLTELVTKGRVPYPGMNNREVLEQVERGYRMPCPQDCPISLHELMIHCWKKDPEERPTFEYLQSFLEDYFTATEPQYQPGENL
Outline: (§4)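 Compounds at fixed 5 μM; 10–50 ng kinase, substrate and NP-40/BSA per supplementary table, 10 μL at 30 °C for 10 min in low-binding tubes. Reactions spotted on filter, dried, scintillation counted. Mean ± SD of two independent experiments.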

CDK9/cyclin T1 = CDK9/cyclin T1 (Homo sapiens, UniProt P50750); test: Inhibition of human full length CDK9/ His-tagged cT1 assessed as residual activity at 5 uM using CDKtide as a substrate in the presence of BSA incubated for 10 mins by scintillation counting analysis relative to control; assay type: protein-complex assay; details: full length CDK9/His-tagged cyclin T1 complex, probe CDKtide, read-out: Activity; outline: as §4
Sequence of CDK9/cyclin T1 (O60563 whole entry): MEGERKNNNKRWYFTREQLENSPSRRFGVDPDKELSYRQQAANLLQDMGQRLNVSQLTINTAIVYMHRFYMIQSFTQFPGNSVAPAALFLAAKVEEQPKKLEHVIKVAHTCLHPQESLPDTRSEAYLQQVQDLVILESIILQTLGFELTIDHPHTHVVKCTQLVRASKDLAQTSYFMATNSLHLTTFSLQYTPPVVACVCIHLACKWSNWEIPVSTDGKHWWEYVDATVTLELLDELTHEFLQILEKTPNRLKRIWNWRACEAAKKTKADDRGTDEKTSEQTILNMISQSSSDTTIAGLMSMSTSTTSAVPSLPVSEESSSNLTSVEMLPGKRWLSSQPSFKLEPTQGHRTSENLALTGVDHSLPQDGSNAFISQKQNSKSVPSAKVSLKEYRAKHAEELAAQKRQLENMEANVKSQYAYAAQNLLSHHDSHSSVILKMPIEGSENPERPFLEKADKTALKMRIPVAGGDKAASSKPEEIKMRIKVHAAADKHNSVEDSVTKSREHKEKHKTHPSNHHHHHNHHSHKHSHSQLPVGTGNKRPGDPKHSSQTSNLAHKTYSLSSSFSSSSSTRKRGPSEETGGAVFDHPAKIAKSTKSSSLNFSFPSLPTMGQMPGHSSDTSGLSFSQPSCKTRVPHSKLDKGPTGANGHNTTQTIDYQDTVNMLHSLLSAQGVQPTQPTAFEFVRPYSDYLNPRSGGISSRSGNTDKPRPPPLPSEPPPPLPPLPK
Sequence of CDK9/cyclin T1 (P50750 whole entry): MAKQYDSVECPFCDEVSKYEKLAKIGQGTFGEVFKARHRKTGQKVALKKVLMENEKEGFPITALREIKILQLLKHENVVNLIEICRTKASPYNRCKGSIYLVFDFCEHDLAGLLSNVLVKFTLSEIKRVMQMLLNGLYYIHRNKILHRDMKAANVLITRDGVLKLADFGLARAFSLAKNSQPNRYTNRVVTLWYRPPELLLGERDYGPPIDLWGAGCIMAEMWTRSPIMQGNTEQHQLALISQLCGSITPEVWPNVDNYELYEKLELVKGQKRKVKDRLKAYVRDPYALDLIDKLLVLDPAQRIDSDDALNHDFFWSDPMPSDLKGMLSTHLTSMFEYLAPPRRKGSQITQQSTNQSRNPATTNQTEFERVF

[13] = Selectivity index, ratio of CC50 for MDCK cells to IC50 for Influenza A Puerto Rico/8/34/H1N1 infected in MDCK cells; assay type: toxicity, cell-based; details: dog, read-out: Selectivity Index; outline: as §3
Influenza A virus [14] = test: Antiviral activity against Influenza A Puerto Rico/8/34/H1N1 infected in human A549 cells assessed as inhibition of viral replication after 24 hrs by hemagglutination assay; assay type: functional, organism-based; details: A/Puerto Rico/8/1934(H1N1), A549, 24 h
[15] = target: Abl (Tyrosine-protein kinase ABL1) (Homo sapiens, UniProt P00519); test: Inhibition of human recombinant N terminal His6 tagged Abl (27 to end residue) assessed as residual activity at 5 uM using KKGEAIYAADFA-NH2 as a substrate in the presence of NP-40 incubated for 10 mins by scintillation counting analysis relative to control; details: probe KKGEAIYAADFA-NH2, read-out: Activity; outline: as §4
Sequence of Abl (Tyrosine-protein kinase ABL1) (P00519 whole entry): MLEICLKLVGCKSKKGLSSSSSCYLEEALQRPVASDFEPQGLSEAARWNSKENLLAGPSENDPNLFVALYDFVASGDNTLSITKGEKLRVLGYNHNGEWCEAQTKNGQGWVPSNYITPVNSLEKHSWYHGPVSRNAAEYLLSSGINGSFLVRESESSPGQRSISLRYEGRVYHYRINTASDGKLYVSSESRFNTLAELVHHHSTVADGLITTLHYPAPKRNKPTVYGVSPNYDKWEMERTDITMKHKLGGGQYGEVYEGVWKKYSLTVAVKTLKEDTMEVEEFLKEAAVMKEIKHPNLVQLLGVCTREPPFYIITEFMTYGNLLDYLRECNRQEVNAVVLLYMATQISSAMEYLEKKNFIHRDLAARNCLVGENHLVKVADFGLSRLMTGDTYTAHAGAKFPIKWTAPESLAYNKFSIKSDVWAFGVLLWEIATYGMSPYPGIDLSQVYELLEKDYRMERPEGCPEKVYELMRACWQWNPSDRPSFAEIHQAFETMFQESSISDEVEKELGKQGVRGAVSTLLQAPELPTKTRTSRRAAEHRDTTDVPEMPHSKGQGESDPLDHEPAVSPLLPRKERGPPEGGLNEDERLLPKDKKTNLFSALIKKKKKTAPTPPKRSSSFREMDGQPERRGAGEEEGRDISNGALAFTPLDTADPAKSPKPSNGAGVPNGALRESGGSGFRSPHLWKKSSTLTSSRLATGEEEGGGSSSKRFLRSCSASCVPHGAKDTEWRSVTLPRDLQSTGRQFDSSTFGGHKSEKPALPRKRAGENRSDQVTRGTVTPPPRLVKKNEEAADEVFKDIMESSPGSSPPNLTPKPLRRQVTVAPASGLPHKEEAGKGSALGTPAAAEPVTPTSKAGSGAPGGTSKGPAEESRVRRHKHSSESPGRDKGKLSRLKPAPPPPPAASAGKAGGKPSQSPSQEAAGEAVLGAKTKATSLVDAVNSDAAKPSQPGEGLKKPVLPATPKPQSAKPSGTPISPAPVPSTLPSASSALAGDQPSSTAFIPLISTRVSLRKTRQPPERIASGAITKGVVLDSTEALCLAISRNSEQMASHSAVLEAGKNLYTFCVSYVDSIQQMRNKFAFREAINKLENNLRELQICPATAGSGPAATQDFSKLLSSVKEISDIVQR

MDCK = test: Cytotoxicity against MDCK cells assessed as reduction in cell viability measured after 24 hrs by MTT assay; assay type: cell-based, Canis lupus familiaris; details: dog, mdck, 24 h
[16] = target: Src (Proto-oncogene tyrosine-protein kinase Src) (Homo sapiens, UniProt P12931); test: Inhibition of human recombinant N terminal His6 tagged full length Src assessed as residual activity at 5 uM using KVEKIGEGTYGVVYK as a substrate in the presence of NP-40 incubated for 10 mins by scintillation counting analysis relative to control; details: probe KVEKIGEGTYGVVYK, read-out: Activity; outline: as §4
Sequence of Src (Proto-oncogene tyrosine-protein kinase Src) (P12931 2-536 limits assumed): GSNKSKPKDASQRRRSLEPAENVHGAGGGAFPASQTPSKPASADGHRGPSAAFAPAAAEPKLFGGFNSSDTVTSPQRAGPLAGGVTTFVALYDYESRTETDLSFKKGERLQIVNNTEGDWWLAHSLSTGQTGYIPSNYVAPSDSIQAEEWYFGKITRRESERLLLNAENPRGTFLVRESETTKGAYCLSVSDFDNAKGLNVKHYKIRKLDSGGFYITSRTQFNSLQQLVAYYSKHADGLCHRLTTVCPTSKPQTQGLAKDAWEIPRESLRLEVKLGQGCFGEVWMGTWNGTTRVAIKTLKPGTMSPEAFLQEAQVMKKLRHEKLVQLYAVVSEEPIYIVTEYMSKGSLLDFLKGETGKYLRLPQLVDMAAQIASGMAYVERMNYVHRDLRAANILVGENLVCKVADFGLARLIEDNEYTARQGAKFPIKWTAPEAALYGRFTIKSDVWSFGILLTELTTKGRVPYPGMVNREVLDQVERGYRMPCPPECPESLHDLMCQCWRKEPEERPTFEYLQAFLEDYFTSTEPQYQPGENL

Huh-7 = test: as §1; assay type: cell-based; details: huh-7; outline: as §2
West Nile virus = test: Antiviral activity against West Nile virus lineage 1 (Italy/2009) infected in pre-seeded Huh-7 cells assessed as inhibition of viral replication incubated for 48 hrs by immunodetection based direct yield reduction assay; assay type: functional, organism-based; details: West Nile virus, lineage 1 (Italy/2009), Huh-7, 48 h; read-out: IC50
[17] = Antioxidant activity assessed as inhibition of ABTS radical scavenging activity at 10 uM to 1 mM measured after 10 mins; assay type: functional
Outline: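 ABTS radical solution diluted in ethanol (1:100) to A734 0.70; 3.0 mL mixed with 30 μL sample in DMSO at 10 μM–1 mM; A734 read after exactly 10 min; ascorbic acid reference; % scavenging = (A0−As)/A0×100.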

[18] = Selectivity index, ratio of CC50 for human Huh-7 cells to IC50 for West Nile virus lineage 1 (Italy/2009) infected in pre-seeded Huh-7 cells assessed as inhibition of viral replication incubated for 48 hrs by immunodetection based direct yield reduction assay; assay type: toxicity, cell-based; details: read-out: Selectivity Index
Outline: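 Direct yield reduction in Huh7 cells (7000/well), infected with 50 TCID₅₀ of DENV or ZIKV, or 25 TCID₅₀ of WNV. Adsorption 1 h at 37 °C, then virus removed and serial compound dilutions added. Incubated 72 h (DENV, ZIKV) or 48 h (WNV). Viral antigen immunodetected on the monolayer. IC₅₀ by non-linear regression, mean of three experiments. SI = CC₅₀ (Huh7, CellTiter-Glo luminescence)/IC₅₀.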

Row | SMILES | CC50 (A549) [µM] | IC50 [1] | IC50 (dengue virus type 2) [µM] | activity at 10 min, 5 µM [3] [%] | IC50 [4] [µM] | selectivity ratio [5] | IC50 [6] | selectivity ratio at 72 h [7] | IC50 [8] [µM] | selectivity ratio at 72 h [9] | IC50 [10] [µM] | IC50 (Zika virus) [µM] | IC50 (Influenza A virus [11]) [µM] | activity at 10 min, 5 µM [12] [%] | activity at 10 min, 5 µM (CDK9/cyclin T1) [%] | selectivity ratio [13] | IC50 (Influenza A virus [14]) [µM] | activity at 10 min, 5 µM [15] [%] | CC50 (MDCK) [µM] | activity at 10 min, 5 µM [16] [%] | also measured
1 | Fc1cccc(Nc2nc(NCCOc3ccccc3)nc3[nH]cnc23)c1 | 58 | Not Active | 12 | 69 | > 100 | 2.8 | Not Active | 68 | 18.9 | 17 | 31.2 | 2.9 | 14 | > 98 | 87 | 5.5 | 20.8 | 54 | 77 | 45 | CC50 [2]: 200 µM
2 | Fc1cccc(NNc2nc(NCCOc3ccccc3)nc3[nH]cnc23)c1 | 52.4 | Not Active | 3.4 | 77 | 153 | 3.5 | Not Active | 8 | 105 | 6 | > 100 | 2.4 | 6.3 | > 98 | 88 | > 5.3 | 14.9 | 67 | 136 | 84 | CC50 (Huh-7): 20 µM; IC50 (West Nile virus): 1.1 µM; Activity [17]: Active; selectivity ratio at 48 h [18]: 18
